Measurements from different studies.
PIK3CA H1047L: Phosphatidylinositol 4,5-bisphosphate 3-kinase catalytic subunit alpha isoform (PIK3CA, Homo sapiens, UniProt P42336, H1047L)
PIK3CA: Phosphatidylinositol 4,5-bisphosphate 3-kinase catalytic subunit alpha isoform (PIK3CA, Homo sapiens, UniProt P42336)
PIK3CA E545A: Phosphatidylinositol 4,5-bisphosphate 3-kinase catalytic subunit alpha isoform (PIK3CA, Homo sapiens, UniProt P42336, E545A)
PIK3CA H1047Y: Phosphatidylinositol 4,5-bisphosphate 3-kinase catalytic subunit alpha isoform (PIK3CA, Homo sapiens, UniProt P42336, H1047Y)
PIK3CA I800L: Phosphatidylinositol 4,5-bisphosphate 3-kinase catalytic subunit alpha isoform (PIK3CA, Homo sapiens, UniProt P42336, I800L)
PIK3CA M1043I: Phosphatidylinositol 4,5-bisphosphate 3-kinase catalytic subunit alpha isoform (PIK3CA, Homo sapiens, UniProt P42336, M1043I)

The remaining binding of CN(C)c1ncc(F)c(-c2cnn3ncccc23)n1 is reported as 100% (PIK3CA H1047L; binding; 1 µM).
Cc1ccc(C(=O)Nc2ccc(CN3CCN(C)CC3)c(C(F)(F)F)c2)cc1C#Cc1cnc2cccnn12 has a remaining activity of 96% (Phosphatidylinositol 4,5-bisphosphate 3-kinase catalytic subunit alpha isoform (PIK3CA, Homo sapiens, UniProt P42336, E542K); enzyme activity; inhibitor; 23.5 nM).
C[C@@H]1CCN(c2nccc(-c3cnn4ncccc34)n2)C1 has a remaining binding of 100% (PIK3CA; binding; 1 µM).
The kinact of C=CC(=O)NCCCCC(=O)N1CCN(c2nc(-c3cnc(N)nc3C(F)F)nc(N3CCOCC3)n2)CC1 is reported as 9.6e-05 s⁻¹ (PIK3CA; ligand displacement; TR-FRET).
The remaining binding of Cc1cnn2ncc(-c3ccnc(N(C)C)n3)c2c1 is reported as 100% (PIK3CA E545A; binding; 1 µM).
With O=C(CSc1nc2nccnc2c(=O)n1CCc1ccccc1)Nc1ccccc1 the inhibition was < 20% (PIK3CA; enzyme activity; inhibitor; 10 µM).
For CCCCNc1ncc2c(-c3ccc(F)cc3)nn(C[C@H]3CC[C@H](N)CC3)c2n1, the inhibition was 70.8% (PIK3CA; target engagement in cells; inhibitor; chemoproteomics; 20 mM).
For CS(=O)(=O)Nc1cc(-c2ccc3ncnc(Nc4ccc(F)c(Cl)c4)c3c2)cnc1Cl, the inhibition was 90 to 100% (PIK3CA; enzyme activity; inhibitor; FRET; 10 µM).
The remaining binding of N[C@@H]1CCN(c2nccc(-c3cnn4ncccc34)n2)C1 is reported as 100% (PIK3CA H1047L; binding; 1 µM).
For O=C(O)[C@@H]1[C@@H](Cn2nnc3ccccc3c2=O)CC[C@H]1C(=O)c1ccc(OCCC2CCOCC2)cc1, the remaining binding was 100% (PIK3CA; cell-free assay; competition with immobilised ligand; 1 µM).
The remaining binding of F[C@@H]1CCN(c2nccc(-c3cnn4ncccc34)n2)C1 is reported as 81% (PIK3CA H1047Y; binding; 1 µM).
Cc1nc(Cc2cccc(C(F)(F)F)c2)sc1-c1ccc(C(N)=O)nc1 gave a remaining binding of 100% (PIK3CA E545A; cell-free assay; competition with immobilised ligand; 1 µM).
C=CC(=O)N1CCC(C(=O)N(C)CCCC(=O)N2CCN(c3nc(-c4cnc(N)nc4C(F)F)nc(N4CCOCC4)n3)CC2)CC1 has a kinact/KI of 33600 M⁻¹ s⁻¹ (PIK3CA; cell-free assay; TR-FRET).
The remaining binding of O=C(Nc1cccnn1)N1CC(C/C=C/c2cncc(Oc3ccc(C(F)(F)F)cn3)n2)C1 is reported as 91% (PIK3CA I800L; cell-free assay; competition with immobilised ligand; 1 µM).
c1cnn2ncc(-c3ccnc(N4CCC45COC5)n3)c2c1 has a remaining binding of 68% (PIK3CA I800L; binding; 1 µM).
For CC(=O)Oc1ccc(-c2coc3c4c(c(CC=C(C)C)c(OC(C)=O)c3c2=O)OC(C)(C)C=C4)cc1OC(C)=O, the remaining activity was 37.6% (Phosphatidylinositol 4,5-bisphosphate 3-kinase catalytic subunit alpha isoform (PIK3CA, Homo sapiens, UniProt P42336, E545K); enzyme activity; inhibitor; ADP detection; 10 µM).
O=c1nc(-c2ccccn2)sc2ccccc12 gave a remaining binding of 100% (PIK3CA M1043I; cell-free assay; competition with immobilised ligand; 1 µM).
Nc1ncnc2occ(-c3ccc(NC(=O)Nc4cc(C(F)(F)F)ccc4F)cc3)c12 gave a remaining signal of 72% (Phosphatidylinositol 4,5-bisphosphate 3-kinase catalytic subunit alpha isoform (PIK3CA, Homo sapiens, UniProt P42336, Q546K); cell-free assay; inhibitor; 20 µM).
For c1ccc(CNc2nc(N3CCOc4ccccc43)nc3c2CCCC3)cc1, the inhibition was 28.5% (PIK3CA; target engagement in cells; inhibitor; chemoproteomics; 20 mM).
For CN(C)c1nccc(-c2cnn3ncccc23)n1, the remaining binding was 96% (PIK3CA I800L; binding; 1 µM).
CC(C)(O)c1cncc(-c2nc3ccc(F)cc3n2C2CC2)c1 gave a remaining binding of 100% (PIK3CA M1043I; cell-free assay; competition with immobilised ligand; 1 µM).
For Cc1ccc(C(=O)NCc2ccsc2)cc1C#Cc1cn(C(C)C)c2ncnc(N)c12, the activity vs control was 100% (Phosphatidylinositol 4,5-bisphosphate 3-kinase catalytic subunit alpha isoform, with p85 (PIK3CA, Homo sapiens, UniProt P42336, E542K); enzyme activity; inhibitor; 1 µM).
CC(C)=CC(=O)CCCC(=O)N1CCN(c2nc(-c3cnc(N)nc3C(F)F)nc(N3CCOCC3)n2)CC1 has a kinact of 2.6e-05 s⁻¹ (PIK3CA; cell-free assay; TR-FRET).
COc1cccc(CNC(=O)c2nc3scc(COCc4ccc(C(=O)O)cc4)c3c(=O)[nH]2)c1 gave a remaining binding of 77.2% (PIK3CA I800L; cell-free assay; competition with immobilised ligand; 1 µM).
For C=CC(=O)N(C)CCCCC(=O)N1CCN(c2nc(-c3cnc(N)nc3C(F)F)nc(N3CCOCC3)n2)CC1, the kinact/KI was 20300 M⁻¹ s⁻¹ (PIK3CA; cell-free assay; TR-FRET).
With Nc1cnc(N2CCc3cc(S(=O)(=O)Nc4c(F)cc(Cl)cc4F)cc(N4CCCC4=O)c32)nc1 the remaining binding was 100% (PIK3CA H1047Y; cell-free assay; competition with immobilised ligand; 1 µM).
